The sample as a whole holds a higher share of hits than the screen did.
UPR XBP1 act: adaptive UPR (XBP1) activation; CHO-XBP1 luciferase reporter, IRE1-XBP1 UPR activation, luminescence; percent of tunicamycin response, DMSO as zero; activation, % at 20 µM; hit rate 0.33% among 330,000; AID 463104;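 active = versus positive control, 20 µM dose yields 30% or more activation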
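Material: CHO-XBP1 cells stably carrying IRE1-XBP1-driven luciferase reporter | Medium: F12 with 10% serum | Compound dosing: 20 µM single concentration, DMSO 1% | Incubation: Overnight seeding at 37 °C, 6 h compound treatment at 37 °C | Detection: Steady-Glo luminescence read | Read-out basis: % activation of reporter signal versus tunicamycin and DMSO controls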
CHOP inhibitor: inhibitors of CHOP induction in ER stress response | CHO-K1 CHOP-promoter luciferase, tunicamycin-induced, 15-18 h | inhibition, % at 10 µM | hit rate 3.8% among 220,000 | AID 2732;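 active = compounds that reduced the stress-induced luciferase reporter signal by more than about 70% of percent inhibition, limit read from the data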
GAA850 FXN act: activators of GAA850 frataxin (FXN) promoter. activation, % at 6 µM. hit rate 0.56% among 360,000. HEK293 lucGAA850 FXN promoter luciferase reporter, 24 h; percent of 10 µM SAHA response;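 active = activation above the average of all compounds screened plus 3 SD, cutoff fixed separately per campaign, cut at about 7.5% in these data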
UPR CHOP act: apoptotic UPR (CHOP) activation; CHO-CHOP luciferase reporter, luminescence; percent of tunicamycin response over DMSO baseline; activation, % at 10 µM; hit rate 0.34% among 330,000;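 active = at 10 µM dose, activation of 40% or more, normalized to positive control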
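Evaluation: % reporter activation, DMSO baseline versus tunicamycin full activation; System: CHO-CHOP luciferase reporter cell line; Input: 500 cells/well; Incubation: 6 h compound treatment, 37 °C; Measured by: Steady-Glo luciferase luminescence; Dosing: one dose, 10 µM in 0.5% DMSO; Buffer or medium: F12 medium, 10% FBS; Benchmarks: positive tunicamycin 10 µg/mL, negative DMSO alone.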
CHOP confirm: confirmation of CHOP induction inhibitors | shares compounds with CHOP inhibitor | CHO-CHOP promoter luciferase reporter, tunicamycin-induced, luminescence | inhibition, % at 10 µM | hit rate 45% among 2,100;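 active = mean of three repeat readings of reporter signal inhibition above a set limit, cut at about 70% in these data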
Of the large screens only hits and unclear results are named; the others gave an inactive call (follow-up assays come after a bar, where shown).

COc1ccc(C(=O)/C=C/C(=O)N(CC(=O)NCCC(C)C)Cc2cccs2)c(O)c1	CHOP inhibitor 106 (no result: UPR XBP1 act, UPR CHOP act) | CHOP confirm 113
NC(=S)n1[nH]c(-c2ccc([N+](=O)[O-])cc2)c(N=Nc2ccc(O)cc2)c1=O	CHOP inhibitor 107 | CHOP confirm inactive
OC[C@@H]1CN(Cc2cccs2)C[C@H](n2cnc3c(NCc4ccc(F)cc4)ncnc32)O1	none (no result: UPR XBP1 act, CHOP inhibitor, UPR CHOP act)
O=S(=O)(/N=C(/Sc1ccccc1)c1ccccc1)c1ccccc1	CHOP inhibitor 112 | CHOP confirm inactive
Cc1ccc(OCC(=O)N/N=C\c2cn(Cc3ccccc3)c3ccccc23)cc1C	none
Cc1sc(-c2ccncc2)nc1OC(=O)c1cc(Cl)cc(Cl)c1	CHOP inhibitor 104 | CHOP confirm inactive
O=C(CSCc1ccccc1)N1CCN(c2ccccc2)CC1	none
CCCc1nc(SCC(=O)N2CCCc3ccccc32)c2c(=O)n(C)c(=O)n(C)c2n1	none
Cn1c(N2CCN(C(=O)Nc3ccc(F)cc3)CC2)nc2ccccc21	none
O=c1[nH]c(CN2CCN(Cc3ccc4c(c3)OCO4)CC2)nc2ccccc12	none
CCOC(=O)c1ccc(NC(=O)CCc2nc(-c3cccc(C)c3)no2)cc1	CHOP inhibitor 98 | CHOP confirm inactive
COc1ccc(CN2C(=O)C(CC(=O)NC3CC3)CC(C(=O)N(C)C)=C2C)cc1 (configuration not stated)	none (no result: UPR XBP1 act, CHOP inhibitor, UPR CHOP act)
Cc1ccc(S(=O)(=O)NC(=O)C2(C)CCN2C(=O)c2cccc(F)c2)nc1 (configuration not stated)	none (no result: UPR XBP1 act, CHOP inhibitor, UPR CHOP act)
CCCCC1=CC2=C(c3ccco3)C(=O)C(C)(OC(=O)c3ccc(OC)cc3)C(=O)C2=CN1C1CCCCC1 (configuration not stated)	CHOP inhibitor 101 | CHOP confirm inactive
COc1ccc(N2Cc3ccccc3C2=O)cc1	none (no result: CHOP inhibitor)
COc1cc(-c2cc(-c3ccc(O)cc3)nc(N)c2C#N)ccc1O	none
Cc1ccc(C(=O)Nc2cnc3ccccc3c2)cc1	CHOP inhibitor 98 | CHOP confirm 117
CC(C)(C)c1ccc(NC(=O)C(=O)C2C(=O)Nc3ccccc32)cc1 (configuration not stated)	CHOP inhibitor 101 | CHOP confirm inactive
O=C(c1ccc2c3c(cccc13)C(=O)N(O)C2=O)N1CCCCC1	CHOP inhibitor 98 | CHOP confirm 109
CC(C)(C)c1cc(OC(=O)C2CCCC2)ccc1O	none (no result: CHOP inhibitor)
O=C(Cn1nnc(-c2ccc(F)cc2)n1)NC(=O)NC1CCCCC1	none (no result: UPR XBP1 act, CHOP inhibitor, UPR CHOP act)
CCc1nc2ccc(C(=O)N(C)CCCN(C)C)cn2c1N(C=O)CCC(C)C	none (no result: UPR XBP1 act, CHOP inhibitor, UPR CHOP act)
O=C(c1cc(-c2ccccc2O)on1)N1CCc2ccccc2C1	CHOP inhibitor 106 | CHOP confirm inactive
CC(=O)Nc1ccc(NC(=O)CSc2ccc(C(F)(F)F)cc2[N+](=O)[O-])cc1	none
Cc1ccc(C2=NN(C(=O)c3cccs3)C(c3ccccc3O)C2)cc1 (configuration not stated)	CHOP inhibitor 102.6 | CHOP confirm 104.9
CCCS(=O)(=O)NC(=O)C1(C)CCCN(C(=O)c2oc3ccccc3c2C)C1 (configuration not stated)	none (no result: UPR XBP1 act, CHOP inhibitor, UPR CHOP act)
CCCCn1c(/N=C/c2ccc3c(c2)OCO3)nc2ccccc21	CHOP inhibitor 98.2 | CHOP confirm inactive
O=C1C(Cl)=C(N2CCCCC2)C(=O)C(Cl)=C1c1cnc(N2CCCCC2)s1	UPR CHOP act 128 (no result: CHOP inhibitor) | CHOP confirm 95
CCCCCCn1c(SCCC)nc2c1c(=O)[nH]c(=O)n2C	CHOP inhibitor 99 | CHOP confirm 81
Cc1nc(N2CCN(c3ccccc3)CC2)[nH]c(=O)c1Cc1cccc2ccccc12	CHOP inhibitor 97 (no result: GAA850 FXN act) | CHOP confirm inactive
Cc1cc(-c2ccccc2)n(-c2cc(N/N=C/c3ccccc3O)ncn2)n1	CHOP inhibitor 102 (no result: UPR XBP1 act, UPR CHOP act) | CHOP confirm inactive
CCOc1cc(CNc2ccc(O)cc2)ccc1OCc1ccc(Cl)cc1Cl	CHOP inhibitor 103 | CHOP confirm 112
CC(C)(C(=O)N1CCC1(C)C(=O)Nc1ccccc1Br)c1ccccc1 (configuration not stated)	none (no result: UPR XBP1 act, CHOP inhibitor, UPR CHOP act)
COc1ccccc1C(=O)NCCN1CCCC1	none (no result: UPR XBP1 act, CHOP inhibitor, UPR CHOP act)
NC(=O)CC(NC(=O)c1cccc(Br)c1)c1ccc(N2CCN(c3ccc(F)cc3)CC2)c([N+](=O)[O-])c1 (configuration not stated)	none (no result: CHOP inhibitor)
CCOC(=O)N(C)c1c(CC)nc2c(OCc3ccc(Cl)cc3)cccn12	none (no result: UPR XBP1 act, CHOP inhibitor, UPR CHOP act)

Source: PubChem (several laboratories)
